Compounds with a hit are over-represented: about 2.5% of the library has one in this group of screens.
TRPC4 agonist = opens the mouse TRPC4 cation channel; B-score at 10 µM; 0.49% of 310,000 active; HEK293 TRPC4beta/mu-opioid, Fluo4 calcium fluorescence; stronger effect = higher value; Q9QUQ5; AID 2237;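 active means B-score above 5 SD of library B-scores, and initial fluorescence ratio not above library mean plus 5 SD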;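 further: positive B-score marks a calcium rise read as TRPC4 activation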
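Assay system – TRPC4beta and mu-opioid receptor HEK293 stable cells · Measured by – Fluo4 fluorescence, kinetic · Schedule – dye loading 45 min room temperature, 110 s kinetic read · Read-out – B-scored integrated calcium fluorescence ratio · Controls – buffer and maximal DAMGO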
Pemphigus Ab inh = human desmoglein-3 autoantibody binding inhibition; binding (percent of control), % at 10 µM; 0.48% of 310,000 active; DSG3-coupled beads, scFv-anti-DSG3-GFP binding, flow cytometry; stronger effect = lower value; AID 588358; P32926;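 active means binding more than 3 SD below its plate's average and above zero; inconclusive means below that plate limit but binding exactly zero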;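 further: hits lower antibody fragment binding to DSG3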
TRPC6 act = mouse TRPC6 channel activation; Q61143; HEK293-TRPC6 membrane potential dye fluorescence; stronger effect = higher value; B-score at 10 µM; 0.13% of 310,000 active;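 active means B-score of the integrated fluorescence ratio above library mean plus 3 SD, and starting fluorescence ratio within library mean plus 5 SD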;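 further: higher score means more depolarization so channel activation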
TRPC4 inh = TRPC4 (mouse) channel inhibition | 0.39% of 300,000 active | Q9QUQ5 | HEK293 TRPC4beta/mu-opioid, DAMGO-evoked Fluo4 calcium flux; stronger effect = lower value | B-score at 10 µM | AID 2247;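 active means B-score over 3 SD under the library average, no early fluorescence shift, positive overall ratio signal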
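Assay system: Stable TRPC4beta/mu-opioid receptor HEK293 cells | Reagent: DAMGO in two steps, submaximal then maximal | Compound dosing: Single concentration per test compound | Signal: Fluo4 Ca2+ flux fluorescence | Evaluation: Per-well B score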
TRPC4 potent = allosterically enhances the mouse TRPC4 cation channel; Q9QUQ5; HEK293 TRPC4beta/mu-opioid, DAMGO EC20, Fluo-4 Ca2+ flux; stronger effect = higher value; B-score at 10 µM; 0.42% of 310,000 active; AID 2227;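 active means B-score of calcium response area above 5 SD of library B-scores, with initial fluorescence ratio within 5 SD of library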;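 further: B-score of integrated fluorescence ratio over time as area under calcium response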
TRPC6 inhibitor = inhibitors of mouse TRPC6 channel. Q61143. HEK293-TRPC6, membrane potential dye, ACh-evoked depolarization; stronger effect = lower value. B-score at 10 µM. 1.1% of 310,000 active;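 active means B-score under library mean minus 3 SD, initial fluorescence not abnormally high, positive integrated signal ratio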;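 further: B-score derived from integrated fluorescence ratio over the kinetic read; more negative B-score means stronger inhibition of depolarization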
TRPC4 sel inh 2 = mouse TRPC4 off-target activity of TRPC6 inhibitors, second screen | shares compounds with TRPC6 inhibitor | HEK293 TRPC4/MOR, membrane potential dye fluorescence; channel activated by saturating DAMGO dose | inhibition, % at 10 µM | 42% of 920 active | AID 2776;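 active means compounds whose fluorescence signal differed from control wells by over 3 SD, either direction, in both duplicate plates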
TRPC4 spec = mouse TRPC4 off-target activity of TRPC6 inhibitors; shares compounds with TRPC6 inhibitor; HEK293 TRPC4/mu-opioid, membrane potential fluorescence; activity change, negative = inhibition, % at 10 µM; 61% of 920 active;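 active means rise or fall in signal beyond 3 SD of buffer-only wells in both replicate plates, either sign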;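 further: integrated kinetic ratio of fluorescence range over baseline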
HEK293 MPD ctr 2-1 = second check of TRPC6 inhibitor effects in parental HEK293 cells. shares compounds with TRPC6 inhibitor. parental HEK293 membrane potential dye fluorescence; maximal acetylcholine challenge after compound addition. signal change vs control, % at 10 µM. 31% of 920 active. AID 2779;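 active means membrane potential signal moving either way by over 3 SD of the maximum-effect control, in both duplicate plates, meaning non-specific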
HEK293 MPD ctr-1 = parental HEK293 nonspecific activity of TRPC6 inhibitors. shares compounds with TRPC6 inhibitor. parental HEK293 membrane potential dye fluorescence. membrane potential signal change, % at 10 µM. 60% of 920 active. AID 2780;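 active means membrane potential signal shifting up or down by more than 3 SD of buffer-only wells, on both duplicate plates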
HEK293 MPD ctr-2 = parental HEK293 nonspecific activity of TRPC6 modulators | shares compounds with TRPC6 inhibitor | membrane potential dye fluorescence | membrane potential signal change, % at 10 µM | 51% of 2,400 active | AID 488924;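 active means membrane potential signal moves up or down beyond 5 SD from buffer-only wells, on both duplicate plates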
HEK293 MPD ctr 2-2 = second check of TRPC6 modulator effects in parental HEK293 cells | shares compounds with TRPC6 inhibitor | membrane potential dye fluorescence; after compound, maximal acetylcholine stimulation | inhibition, % at 10 µM | 14% of 2,400 active | AID 488926;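 active means membrane potential signal drops by more than 5 SD from the mean control signal, in both duplicate plates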;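 further: plate controls were acetylcholine ECmax control wells for no effect and buffer only wells for full effect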
TRPC4/MOR mod = selectivity of TRPC6 modulators against mouse TRPC4; shares compounds with TRPC6 inhibitor; HEK293 TRPC4/mu-opioid, membrane potential fluorescence; percent change from control (negative = decrease, positive = increase), % at 10 µM; 69% of 2,400 active; AID 488927;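 active means membrane potential signal moved up or down beyond 5 SD of buffer control wells, in both duplicate plates, actives on both sides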;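 further: plate controls were assay buffer wells for no effect and DAMGO maximal-effect wells for full effect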
TRPC4 ctr inh 2 = mouse TRPC4 off-target activity of TRPC6 modulators, second screen; HEK293 TRPC4/mu-opioid, membrane potential dye fluorescence; stimulated with maximal-effect DAMGO; inhibition, % at 10 µM; shares compounds with TRPC6 inhibitor; 55% of 2,400 active;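 active means drop in membrane potential signal beyond 5 SD of the control wells in both duplicate plates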;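 further: TRPC4 counter screen for TRPC6 hits run under conditions tuned for TRPC6 not TRPC4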
TRPC6 inh conf = mouse TRPC6 inhibitor confirmation; shares compounds with TRPC6 inhibitor; AID 488960; inhibition, % at 10 µM; 43% of 3,300 active; HEK293-TRPC6, membrane potential dye, ACh-evoked depolarization;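 active means fluorescence ratio falls more than 5 SD below the full-stimulation control mean, in both duplicate runs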;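 further: integrated fluorescence ratio of peak minus minimum over baseline after agonist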
TRPC6 act conf = mouse TRPC6 activator confirmation. shares compounds with TRPC6 inhibitor. HEK293-TRPC6 membrane potential dye fluorescence, FDSS. activation, % at 10 µM. 11% of 2,800 active;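 active means ratio signal rise beyond 5 SD above unstimulated control wells' mean, seen in both duplicate runs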;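 further: plate controls were buffer EC0 wells for no effect and acetylcholine ECmax response for full effect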
The depositor's hits bear a star; i = inactive; ? = inconclusive; nt = no result shown; + = active, no number.

SMILES | TRPC4 agonist | Pemphigus Ab inh | TRPC6 act | TRPC4 inh | TRPC4 potent | TRPC6 inhibitor | HEK293 MPD ctr-2 | HEK293 MPD ctr 2-2 | TRPC4/MOR mod | TRPC4 ctr inh 2 | TRPC6 inh conf | TRPC6 act conf | others
Cc1ccccc1C(=O)N/N=C/c1ccc([N+](=O)[O-])s1 | i | 104 | 12* | i | i | -6.1* | i | i | 13%* | i | i | i
COC(=O)[C@@H](NC(=O)N1CCN(c2cccc(C(F)(F)F)c2)CC1)C(C)C | i | 101 | i | i | i | -6.4* | i | i | i | i | i | i
Cc1cc2c3c(ccc(C)c3n1)N=CN2c1ccccc1 | i | 106 | i | i | i | -8.1* | -240%* | 77%* | -46%* | 66%* | 52%* | i
O=C(Nc1ccc(-n2cnnn2)cc1)c1cn2ccccc2n1 | i | 102 | i | i | i | -5.1* | i | i | i | i | i | i
CCCCN1C(=O)/C(=C/C=C2\Oc3ccccc3N2CC)SC1=S | i | 192 | 35* | i | i | i | 338%* | i | 99%* | i | i | i
Cc1nn(C)cc1S(=O)(=O)Nc1ccc(C(F)(F)F)cc1 | i | 104 | i | i | i | i | nt | nt | nt | nt | nt | nt
Cc1cccc(-n2cnc(C(=O)NC3CCCCCC3)c2)n1 | i | 106 | i | i | i | -6* | i | i | 9.0%* | i | i | i
O=C(COc1ccc2c3c(c(=O)oc2c1)CCCC3)NC(Cc1ccc(Cl)cc1)C(=O)O (configuration not stated) | i | 105 | i | i | i | -7* | nt | nt | nt | nt | i | i | TRPC4 sel inh 2=i;TRPC4 spec=4.7%*;HEK293 MPD ctr 2-1=i;HEK293 MPD ctr-1=2.1%*
CC(=O)C1CCC2C3CCC4=CC(=O)C=CC4(C)C3C(=O)CC12C (configuration not stated) | nt | 87 | nt | nt | nt | nt | nt | nt | nt | nt | nt | nt
Cc1nc2ccccc2n1CCCOc1ccccc1 | i | 70 | i | i | i | i | nt | nt | nt | nt | nt | nt
CCCn1c(N2CCN(C(=O)Nc3ccccc3)CC2)nc2ccccc21 | i | 103 | i | i | i | i | nt | nt | nt | nt | nt | nt
CCCCOc1ccc(CSC(=N)N)cc1Cl | i | 97 | i | i | i | -6.7* | nt | nt | nt | nt | i | i | TRPC4 sel inh 2=70%*;TRPC4 spec=i;HEK293 MPD ctr 2-1=266%*;HEK293 MPD ctr-1=2.0%*
CCC1=Nc2cc(C(=O)N3CCCCC3)ccc2Sc2ccc(C)cc21 | i | nt | i | i | i | i | nt | nt | nt | nt | nt | nt
O=C(O)c1ccc(NC2=Nc3cccc4cccc2c34)cc1 | i | 102 | i | i | i | i | nt | nt | nt | nt | nt | nt
Cc1ccc(-c2cn(-c3ccc(SC(F)F)cc3)c3[n+]2CCC3)cc1 | i | 92 | i | i | i | i | nt | nt | nt | nt | nt | nt
O=C(CCCN1CCN(c2ccccc2)CC1)c1ccc(F)cc1 | nt | 105 | nt | nt | nt | nt | nt | nt | nt | nt | nt | nt
CCOc1ccc(S(=O)(=O)Nc2ccc(C(=O)N3CCCC3)cc2)cc1 | i | 100 | i | i | i | i | nt | nt | nt | nt | nt | nt
CCCCOC(=O)c1ccc(NC(=O)c2ocnc2C)cc1 | i | 99 | i | i | i | -6.7* | nt | nt | nt | nt | i | i | TRPC4 sel inh 2=i;TRPC4 spec=i;HEK293 MPD ctr 2-1=i;HEK293 MPD ctr-1=i
CC(=O)Oc1ccc(C(=O)Nc2ccc(S(=O)(=O)N3CCOCC3)cc2)cc1 | i | 120 | i | i | i | i | nt | nt | nt | nt | nt | nt
Cc1ccc2nc(C)cc(NCCO)c2c1 | i | ? | i | i | i | -8.4* | -282%* | 81%* | -48%* | 54%* | 58%* | i
COC(=O)[C@H]1[C@H](c2ccccc2)[C@H](C(=O)OC)O[C@H]1c1ccccc1 | i | 101 | i | i | i | i | nt | nt | nt | nt | nt | nt
CCCCN(CC)CCNC(=O)c1cc2c(=O)[nH]c3ccc(C)cc3c2s1 | i | 113 | i | i | i | -6.3* | 186%* | i | 35%* | i | 60%* | nt
CN(C)CCCNc1c2c(nc3cc(-c4cccc(F)c4)nn13)CCC2 | 123* | 101 | i | i | i | -7.3* | i | 126%* | -20%* | 52%* | 78%* | i
CN(C)c1ccc(C(=O)OCC#CCSc2nnc(-c3cccc4ccccc34)o2)cc1 | nt | 108 | nt | nt | nt | nt | nt | nt | nt | nt | nt | nt
NC(=O)CN1C(=O)NC2(CCCc3sccc32)C1=O (configuration not stated) | i | nt | i | i | i | i | nt | nt | nt | nt | nt | nt
NS(=O)(=O)c1ccc(N/N=C/c2ccc(C(=O)O)cc2)c([N+](=O)[O-])c1 | i | 89 | i | i | i | i | nt | nt | nt | nt | nt | nt

Screens as filed in PubChem.
